Shown are actives, neighbours in structure and some others; about 2.6% of the full set was active somewhere.
TDP2 absorb: human TDP2 enzyme inhibitors, primary screen, biochemical, epi absorbance, recombinant enzyme | inhibition, % at 12.8 µM | Tyrosyl-DNA phosphodiesterase 2 (Homo sapiens), O95551 | 0.34% of 370,000 active | AID 720702, 2013 | T5PNP hydrolysis, p-nitrophenol absorbance 415 nm;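 active = inhibition above the mean of all tested compounds plus 3 SD, set per campaign, cut at about 25% in these data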
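test system = human TDP2 enzyme | input = TDP2 enzyme at 120 nM final | medium = 50 mM Tris-HCl pH 7.5 with Mg2+, KCl, DTT, BSA | also added = T5PNP substrate, 5 mM | times = 2 h at 37 °C | technique = epi absorbance | benchmarks = high control without enzyme, low control DMSO plus TDP2 | replication = each compound tested once, singlicate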
GSTO1 counter: inhibitors of recombinant GSTO1, primary screen, counter-screen for RBBP9 inhibitor project, biochemical, fluorescence polarization. Glutathione S-transferase omega-1 (Homo sapiens), P78417. activity-based probe fluorescence polarization. inhibition, % at 5.96 µM. 1.1% of 300,000 active;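 active = inhibition above the campaign mean inhibition plus 3 SD, cut at about 35% in these data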
PAD4 FP inh: human PAD4 inhibitors, primary screen, biochemical, fluorescence polarization, 1536-well format; Protein-arginine deiminase type-4 (Homo sapiens), Q9UM07; recombinant PAD4, RCA probe fluorescence polarization; inhibition, % at 6.36 µM; 0.41% of 330,000 active; AID 485272, 2010;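 active = percent inhibition above a cutoff equal to the mean of all tested compounds plus 3 SD, cut at about 15% in these data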
PRMT1 inh: PRMT1 methyltransferase inhibitors, primary screen, biochemical, fluorescence polarization; Protein arginine N-methyltransferase 1 (Homo sapiens), Q99873; recombinant PRMT1, activity-based probe fluorescence polarization; inhibition, % at 2.79 µM; 1.3% of 370,000 active;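 active = inhibition above about 21% made by adding two undisclosed values, limit read from the data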
Apaf-1 inh: inhibitors of human Apaf-1 apoptosome, primary screen, biochemical, DEVD-Rh110 fluorescence, uHTS | Apoptotic protease-activating factor 1 (Homo sapiens), O14727 | inhibition, % at 20 µM | reconstituted apoptosome caspase-3 activity | 0.71% of 330,000 active; active = inhibition of at least 40% at 20 µM
Target sequence (O14727 whole entry, looked up): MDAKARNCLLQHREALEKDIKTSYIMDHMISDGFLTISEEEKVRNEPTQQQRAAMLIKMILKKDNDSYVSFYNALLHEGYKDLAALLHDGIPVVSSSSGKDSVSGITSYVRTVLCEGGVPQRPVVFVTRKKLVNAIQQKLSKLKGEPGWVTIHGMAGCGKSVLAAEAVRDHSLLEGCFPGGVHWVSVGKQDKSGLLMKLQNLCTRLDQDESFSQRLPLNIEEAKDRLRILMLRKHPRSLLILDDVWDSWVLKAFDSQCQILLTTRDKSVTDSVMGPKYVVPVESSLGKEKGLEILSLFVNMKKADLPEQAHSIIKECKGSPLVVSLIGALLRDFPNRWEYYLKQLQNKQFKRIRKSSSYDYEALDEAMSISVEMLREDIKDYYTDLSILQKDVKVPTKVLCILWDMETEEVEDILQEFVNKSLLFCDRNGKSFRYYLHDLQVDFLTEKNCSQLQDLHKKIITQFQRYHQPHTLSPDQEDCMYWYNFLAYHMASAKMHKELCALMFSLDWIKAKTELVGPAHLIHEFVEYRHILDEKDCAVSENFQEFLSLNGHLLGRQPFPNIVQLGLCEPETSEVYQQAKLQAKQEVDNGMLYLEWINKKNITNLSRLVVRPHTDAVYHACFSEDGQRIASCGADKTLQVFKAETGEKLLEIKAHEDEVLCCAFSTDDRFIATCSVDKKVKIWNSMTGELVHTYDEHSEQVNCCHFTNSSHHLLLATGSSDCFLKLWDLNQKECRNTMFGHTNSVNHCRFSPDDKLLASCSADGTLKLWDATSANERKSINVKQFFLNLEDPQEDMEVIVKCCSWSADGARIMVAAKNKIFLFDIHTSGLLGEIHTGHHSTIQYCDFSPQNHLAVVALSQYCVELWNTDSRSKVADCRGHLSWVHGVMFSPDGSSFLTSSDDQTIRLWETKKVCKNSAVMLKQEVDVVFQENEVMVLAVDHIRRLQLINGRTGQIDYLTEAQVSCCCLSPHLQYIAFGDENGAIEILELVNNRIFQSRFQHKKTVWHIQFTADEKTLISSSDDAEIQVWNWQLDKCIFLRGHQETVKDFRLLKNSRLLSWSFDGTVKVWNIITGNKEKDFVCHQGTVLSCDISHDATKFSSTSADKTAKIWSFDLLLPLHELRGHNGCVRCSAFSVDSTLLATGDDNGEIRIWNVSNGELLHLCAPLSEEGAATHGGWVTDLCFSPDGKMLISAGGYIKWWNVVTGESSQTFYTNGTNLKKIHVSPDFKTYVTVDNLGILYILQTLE
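Assay system: Apoptosome proteins | Medium: pH 7.5 Hepes buffer with CHAPS, BSA, DTT | Also added: Cytochrome c and DEVD-Rh110 substrate | Times: 30 min plus 50 min, RT | Detection: Rhodamine 110 fluorescence at Ex 480/Em 540 nm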
TDP2 inh conf: human TDP2 enzyme inhibitors, retest, confirmation, biochemical, epi absorbance, recombinant enzyme; shares compounds with TDP2 absorb; absorbance read-out; inhibition, % at 12.8 µM; 22% of 1,100 active; AID 743263, 2014; in the data active = inhibition above about 25%
Numbers stand for hits; – = inactive; · = not tested or not shown.

SMILES	TDP2 absorb	GSTO1 counter	PAD4 FP inh	PRMT1 inh	Apaf-1 inh	TDP2 inh conf
CCCC(=O)Nc1cc(OC)c(NC(=S)Nc2ccc(CC)cc2)cc1OC	25.6	·	·	–	·	–
CN1C2CCC1CC(N(CCc1ccccc1)C(=O)c1ccc(Cl)cc1)C2 (centres undefined)	27.6	–	–	–	–	–
CSc1nc2ccsc2c(=O)n1-c1ccccn1	60.0	–	–	–	–	–
Cc1ccc(NC(=O)C2CCN(C(=O)[C@@H]3Cc4ccccc4CN3)CC2)c(C)c1	25.4	–	–	–	–	–
O=C1C=C(NCCc2cc(Br)c(O)c(Br)c2)C(=O)c2ncccc21	47.9	·	·	–	·	59.9
COC(=O)c1cc(NC(=O)c2cc3ccccc3o2)cc(C(=O)OC)c1	26.2	–	–	–	–	–
Cc1nc2scc(C)n2c(=O)c1S(=O)(=O)NCc1ccc(F)cc1	24.9	–	–	–	–	–
O=[N+]([O-])c1c(NCCCO)cc(Sc2ccc(Cl)cc2)c2nonc12	–	–	–	–	·	·
Cc1nn(-c2ccccc2)c2c1C(c1ccc([N+](=O)[O-])cc1)C(C#N)=C(N)O2 (centres undefined)	61.8	–	–	–	–	–
Cc1ccc2c(c1C)-c1c(ccc(C)c1C)C(=O)C2=O	79	·	·	–	·	67
COc1ccc(CN=Cc2c(O)[nH]c3ccccc23)cc1	–	–	–	–	–	·
CCOC(=O)c1c(-c2ccc(Cl)cc2)csc1NC(=O)CNCc1ccco1	31.9	–	–	–	–	–
c1ccc2c(c1)C1=NCCN1c1ccccc1-2	–	·	·	–	·	·
CCCCN(C)C(=O)CN1C(=O)C2CCCCN2C(=O)c2ccccc21 (centres undefined)	–	·	·	–	·	·
COc1ccc(CNCC#Cc2ccc(C)cc2)c(OC)c1	–	·	·	–	·	·
CCOc1ccc2[nH]c3nc(SCC(=O)OC(C)C)nnc3c2c1	24.9	–	–	–	–	–
CC(C)CNC(=O)C1Nc2ccccc2C2C=CCC12 (centres undefined)	–	–	–	–	–	·
S=C(Nc1ccc2nc(-c3ccccn3)c(-c3ccccn3)nc2c1)N1CCOCC1	30.6	–	–	–	–	–
Cc1ccc(C(=O)NCCONC(=O)c2ccc(C)cc2)cc1	25	–	–	–	–	–
O=C(Nc1ccc(Cl)c(Cl)c1)C1CCN(C(=O)c2ccco2)CC1	–	–	–	–	–	·
O=C(NCCc1c[nH]c2ccccc12)OCc1cn(Cc2ccc(F)c(F)c2)nn1	–	·	·	–	·	·
O=C(Nc1c(-c2ccc3c(c2)OCO3)[nH][nH]c1=O)c1ccc2c(c1)OCO2	47.7	·	·	–	·	67.2
CN1CCCN(C(=O)CSc2nnc(-c3cccnc3)n2C2CCCCC2)CC1	–	·	·	–	·	·
CCC(C(=O)Nc1ccccc1N1CCCC1)c1cccc(C)c1 (centres undefined)	–	·	·	–	·	·
O=C(NC1CC2CCCC(C1)N2C(=O)Nc1cccc(F)c1)C1CC1 (centres undefined)	28	–	–	–	–	–
SMILES	TDP2 absorb	GSTO1 counter	PAD4 FP inh	PRMT1 inh	Apaf-1 inh	TDP2 inh conf
Cc1ccc(C(c2c(C)[nH][nH]c2=O)c2c(C)[nH][nH]c2=O)cc1	33.4	–	–	–	–	–
CCN(CC)S(=O)(=O)c1ccc2oc(SCC(=O)Nc3cc(C)on3)nc2c1	41	–	–	–	–	–
CC(C)C[C@H]1COc2cccc(N(C)CCO)c2S(=O)(=O)N1	–	·	·	–	·	·
CC(C)(C)CN1CCNC[C@H]1Cc1cccc2ccccc12	–	–	–	–	–	·
CCOc1ccccc1NC(=O)c1nc(S(=O)(=O)Cc2ccccc2)ncc1Cl	–	–	–	–	–	·
COc1ccc(CCNC(=O)CNS(=O)(=O)c2ccc(N(C)C)c([N+](=O)[O-])c2)cc1OC	–	–	–	–	–	·
COc1ccc(OC)c(C(c2c(C)[nH][nH]c2=O)c2c(C)[nH][nH]c2=O)c1	49.5	–	–	–	–	–
O=C(O)c1ccccc1C(=O)Nc1ccccc1	–	–	–	–	–	·
CC1=NN(Cc2cc(C(C)(C)C)c(O)c(C(C)(C)C)c2)C(=O)C1	25.2	–	–	–	–	–
CCCCCCNC(=O)C1CSCCS(=O)(=O)N1Cc1ccc(C)cc1 (centres undefined)	–	·	·	–	·	·
COC(=O)[C@]12C[C@H](CC(=O)N3CCCC3)C(=O)N(Cc3cccc4ccccc34)C1=C[C@H](C(C)C)O[C@@H]2C1CC1	–	·	·	–	·	·
Cc1cc(/C=C2\SC(=S)NC2=O)c(C)n1C	25.3	45.7	–	22.5	–	–
CN(CCc1ccccc1)C(=O)c1cc2ccccn2n1	–	·	·	–	·	·
O=C(Nc1c(-c2ccccc2)[nH][nH]c1=O)c1cccc(C(F)(F)F)c1	26.4	·	·	–	·	–
Cc1ccccc1-n1ncc2c1CC(C)(C)CC2NC(=O)CCn1cncn1 (centres undefined)	82	·	·	–	–	–
CCCCNC(=O)C1(C(C)=O)CC(C(=O)OCC)=NO1 (centres undefined)	–	·	·	–	·	·
CC1CCN(C2(O)C(=O)Nc3ccc([N+](=O)[O-])cc32)CC1 (centres undefined)	–	–	–	–	–	·
Cc1ccc(SCC(=O)Nc2oc(C)c3c(C)n[nH]c(=O)c23)cc1C	–	·	–	–	–	·
c1ccn(-c2ccc(-c3noc(CCc4ccncc4)n3)cc2)c1	–	·	·	–	·	·
COc1cccc(C(C(=O)NCc2ccccc2)N2CCN(c3ccccc3F)CC2)c1OC (centres undefined)	–	·	·	–	·	·
O=C1Nc2c(Cl)cc(Cl)cc2C1=O	49	·	·	–	·	54
COc1ccc(C(O)c2nccc3cc(OC)c(OC)cc23)cc1OC (centres undefined)	34	–	–	–	–	–
Cc1ccc(NC(=O)c2ccccc2)cc1C	–	–	–	–	–	·
COc1ccccc1-c1ccc(SCC(=O)NC2CCCC2)nn1	37.5	–	–	–	–	–
CN(CCc1ccccn1)C(=O)c1ccc2c(c1)ncn2C1CCCCC1	–	·	·	–	·	·
CC1(C)CC(=O)C2=C(C1)OC(N)=C(C#N)C2c1ccccc1 (centres undefined)	68.1	–	–	–	–	–
CC(=O)Nc1ccc(N/C=C/C(=O)c2ccco2)cc1	–	–	–	–	–	·
O=C(CN1C(=O)CCS(=O)(=O)c2ccccc21)NCCc1ccccc1	26	–	–	–	–	–

Bioassay records as filed in PubChem BioAssay.
